Source: the M2OR odorant receptor database
Numbering of substitutions follows the chain as printed.

Key:
Settings in all cases: stereoisomer not certain
OR6B3 (Homo sapiens) = biological target: T1, OR6B3 (Homo sapiens) (UniProt Q8NGW1)
T1 sequence (whole entry): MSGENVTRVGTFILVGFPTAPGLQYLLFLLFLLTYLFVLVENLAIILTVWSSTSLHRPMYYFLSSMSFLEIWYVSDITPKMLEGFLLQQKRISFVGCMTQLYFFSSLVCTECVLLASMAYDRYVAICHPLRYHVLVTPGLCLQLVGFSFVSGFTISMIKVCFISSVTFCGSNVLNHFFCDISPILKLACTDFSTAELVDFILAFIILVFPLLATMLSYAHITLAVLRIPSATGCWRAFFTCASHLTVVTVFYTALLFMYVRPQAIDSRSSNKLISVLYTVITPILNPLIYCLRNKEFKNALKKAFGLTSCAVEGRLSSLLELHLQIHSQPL
Method in brief: (§1)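 Each receptor–molecule pair is labelled responsive or non-responsive (inactive) according to whether the original authors judged the measured signal statistically different from baseline. The data were taken from the main text and supplementary material of published papers and checked for typos and inconsistencies. Assay methods differed by source, with transient luciferase assays in mammalian cell lines being common.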

OR6B3 T48I R131C = test system: T2, OR6B3 T48I R131C
T2 sequence (whole entry): T1 sequence (whole entry) with T48I, R131C
Method in brief: as §1

OR6C1 (Homo sapiens) = biological target: T3, OR6C1 (Homo sapiens) (UniProt Q96RD1)
T3 sequence (whole entry): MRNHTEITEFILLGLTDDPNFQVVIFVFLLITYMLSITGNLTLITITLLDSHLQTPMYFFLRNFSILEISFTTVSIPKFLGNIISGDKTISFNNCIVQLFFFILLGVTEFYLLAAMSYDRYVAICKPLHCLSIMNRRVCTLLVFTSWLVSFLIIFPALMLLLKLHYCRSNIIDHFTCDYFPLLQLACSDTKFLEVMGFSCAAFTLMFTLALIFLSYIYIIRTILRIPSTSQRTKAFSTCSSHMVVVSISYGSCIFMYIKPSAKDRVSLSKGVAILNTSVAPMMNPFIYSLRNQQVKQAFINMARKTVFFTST
Method in brief: as §1

OR6C1 C130Y H165D V246I = test system: T4, OR6C1 C130Y H165D V246I
T4 sequence (whole entry): T3 sequence (whole entry) with C130Y, H165D, V246I
Method in brief: as §1

OR6C2 (Homo sapiens) = biological target: T5, OR6C2 (Homo sapiens) (UniProt Q9NZP2)
T5 sequence (whole entry): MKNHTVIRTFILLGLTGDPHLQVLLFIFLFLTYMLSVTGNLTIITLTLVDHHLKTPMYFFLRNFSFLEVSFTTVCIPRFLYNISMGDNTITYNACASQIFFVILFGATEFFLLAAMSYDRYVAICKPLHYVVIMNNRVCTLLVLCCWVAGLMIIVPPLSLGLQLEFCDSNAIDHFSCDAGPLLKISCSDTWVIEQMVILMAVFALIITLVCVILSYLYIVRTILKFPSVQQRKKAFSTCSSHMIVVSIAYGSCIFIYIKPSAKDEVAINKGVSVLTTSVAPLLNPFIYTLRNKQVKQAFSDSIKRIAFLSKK
Method in brief: as §1

OR6C3 (Homo sapiens) = biological target: T6, OR6C3 (Homo sapiens) (UniProt Q9NZP0)
T6 sequence (whole entry): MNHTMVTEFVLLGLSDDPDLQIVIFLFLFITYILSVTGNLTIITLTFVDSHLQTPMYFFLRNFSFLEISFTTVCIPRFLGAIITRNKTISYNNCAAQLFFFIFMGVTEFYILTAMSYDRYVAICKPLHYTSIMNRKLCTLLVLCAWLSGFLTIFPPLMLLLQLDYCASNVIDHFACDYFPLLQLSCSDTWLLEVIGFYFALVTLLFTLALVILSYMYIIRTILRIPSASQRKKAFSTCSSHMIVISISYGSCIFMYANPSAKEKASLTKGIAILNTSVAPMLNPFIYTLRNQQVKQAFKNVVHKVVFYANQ
Method in brief: as §1

OR6C4 (Homo sapiens) = biological target: T7, OR6C4 (Homo sapiens) (UniProt Q8NGE1)
T7 sequence (whole entry): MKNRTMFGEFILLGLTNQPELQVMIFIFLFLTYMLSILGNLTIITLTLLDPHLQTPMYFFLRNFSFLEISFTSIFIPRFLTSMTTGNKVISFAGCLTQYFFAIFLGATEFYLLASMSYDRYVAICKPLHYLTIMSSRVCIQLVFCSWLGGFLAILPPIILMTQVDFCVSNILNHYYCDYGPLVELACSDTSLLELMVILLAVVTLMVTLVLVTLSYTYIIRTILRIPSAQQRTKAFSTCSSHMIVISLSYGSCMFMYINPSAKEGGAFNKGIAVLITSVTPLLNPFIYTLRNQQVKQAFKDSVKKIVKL
Method in brief: as §1

OR6C4 = test system: T8, OR6C4
T8 sequence (whole entry): T7 sequence (whole entry) with I37V
Method in brief: as §1

OR6C6 (Homo sapiens) = biological target: T9, OR6C6 (Homo sapiens) (UniProt A6NF89)
T9 sequence (whole entry): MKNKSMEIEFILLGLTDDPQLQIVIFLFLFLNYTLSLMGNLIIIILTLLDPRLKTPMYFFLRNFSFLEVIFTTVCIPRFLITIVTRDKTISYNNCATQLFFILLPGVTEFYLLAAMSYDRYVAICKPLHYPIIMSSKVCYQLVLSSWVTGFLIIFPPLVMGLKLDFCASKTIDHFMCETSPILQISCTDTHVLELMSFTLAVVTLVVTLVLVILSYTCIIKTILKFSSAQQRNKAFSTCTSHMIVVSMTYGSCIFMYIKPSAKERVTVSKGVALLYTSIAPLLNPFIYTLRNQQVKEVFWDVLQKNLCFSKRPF
Method in brief: as §1

OR6C6 M6I = test system: T10, OR6C6 M6I
T10 sequence (whole entry): T9 sequence (whole entry) with M6I
Method in brief: as §1

OR6C65 (Homo sapiens) = biological target: T11, OR6C65 (Homo sapiens) (UniProt A6NJZ3)
T11 sequence (whole entry): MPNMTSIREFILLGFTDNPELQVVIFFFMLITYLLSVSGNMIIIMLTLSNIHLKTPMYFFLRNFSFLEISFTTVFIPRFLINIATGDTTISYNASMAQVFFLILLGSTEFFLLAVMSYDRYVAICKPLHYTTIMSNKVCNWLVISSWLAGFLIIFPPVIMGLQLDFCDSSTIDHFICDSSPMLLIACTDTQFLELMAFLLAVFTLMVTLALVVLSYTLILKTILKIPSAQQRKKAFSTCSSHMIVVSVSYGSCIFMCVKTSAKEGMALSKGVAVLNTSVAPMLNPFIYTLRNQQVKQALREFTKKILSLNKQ
Method in brief: as §1

OR6C68 (Homo sapiens) = biological target: T12, OR6C68 (Homo sapiens) (UniProt A6NDL8)
T12 sequence (whole entry): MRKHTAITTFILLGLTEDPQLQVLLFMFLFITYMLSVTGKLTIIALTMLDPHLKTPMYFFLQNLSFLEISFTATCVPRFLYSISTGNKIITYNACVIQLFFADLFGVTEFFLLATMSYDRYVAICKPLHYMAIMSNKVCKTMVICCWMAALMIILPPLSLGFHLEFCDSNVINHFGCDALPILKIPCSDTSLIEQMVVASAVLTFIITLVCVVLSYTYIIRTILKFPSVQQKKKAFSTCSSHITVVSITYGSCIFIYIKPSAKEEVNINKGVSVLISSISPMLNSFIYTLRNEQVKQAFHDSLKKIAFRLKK
Method in brief: as §1

OR6C70 (Homo sapiens) = biological target: T13, OR6C70 (Homo sapiens) (UniProt A6NIJ9)
T13 sequence (whole entry): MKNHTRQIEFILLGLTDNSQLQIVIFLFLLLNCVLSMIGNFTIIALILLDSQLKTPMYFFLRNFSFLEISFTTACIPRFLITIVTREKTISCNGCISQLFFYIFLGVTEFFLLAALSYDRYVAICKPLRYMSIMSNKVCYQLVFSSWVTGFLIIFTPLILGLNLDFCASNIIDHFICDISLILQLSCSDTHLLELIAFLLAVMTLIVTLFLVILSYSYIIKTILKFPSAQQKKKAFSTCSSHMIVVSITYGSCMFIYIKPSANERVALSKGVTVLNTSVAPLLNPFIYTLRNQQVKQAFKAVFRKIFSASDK
Method in brief: as §1

OR6C74 (Homo sapiens) = biological target: T14, OR6C74 (Homo sapiens) (UniProt A6NCV1)
T14 sequence (whole entry): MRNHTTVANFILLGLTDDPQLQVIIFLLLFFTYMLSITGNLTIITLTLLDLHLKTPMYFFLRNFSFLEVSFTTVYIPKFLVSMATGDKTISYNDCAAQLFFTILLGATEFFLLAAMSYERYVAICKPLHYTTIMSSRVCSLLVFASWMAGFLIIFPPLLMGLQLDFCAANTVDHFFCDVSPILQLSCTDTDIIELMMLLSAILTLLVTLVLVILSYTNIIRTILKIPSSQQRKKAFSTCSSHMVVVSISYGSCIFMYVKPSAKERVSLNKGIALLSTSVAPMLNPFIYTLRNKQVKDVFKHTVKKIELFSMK
Method in brief: as §1

OR6C75 (Homo sapiens) = biological target: T15, OR6C75 (Homo sapiens) (UniProt A6NL08)
T15 sequence (whole entry): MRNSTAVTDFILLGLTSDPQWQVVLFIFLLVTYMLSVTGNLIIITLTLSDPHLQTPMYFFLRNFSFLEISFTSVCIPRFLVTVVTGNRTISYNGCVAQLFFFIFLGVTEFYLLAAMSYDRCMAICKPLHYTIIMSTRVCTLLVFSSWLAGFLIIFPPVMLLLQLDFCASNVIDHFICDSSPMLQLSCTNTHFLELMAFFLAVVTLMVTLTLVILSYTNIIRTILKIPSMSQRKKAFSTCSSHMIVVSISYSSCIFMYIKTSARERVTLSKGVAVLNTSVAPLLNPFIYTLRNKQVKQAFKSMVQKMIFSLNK
Method in brief: as §1

OR6C76 (Homo sapiens) = biological target: T16, OR6C76 (Homo sapiens) (UniProt A6NM76)
T16 sequence (whole entry): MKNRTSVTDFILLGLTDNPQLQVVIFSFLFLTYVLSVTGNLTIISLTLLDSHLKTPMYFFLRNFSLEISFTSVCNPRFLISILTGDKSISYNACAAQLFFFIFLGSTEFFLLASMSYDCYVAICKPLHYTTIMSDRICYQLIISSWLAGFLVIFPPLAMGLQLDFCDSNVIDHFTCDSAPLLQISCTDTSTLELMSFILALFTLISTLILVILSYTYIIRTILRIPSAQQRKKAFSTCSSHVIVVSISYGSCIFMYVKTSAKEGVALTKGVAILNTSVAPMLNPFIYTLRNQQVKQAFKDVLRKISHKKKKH
Method in brief: as §1

OR6F1 (Homo sapiens) = biological target: T17, OR6F1 (Homo sapiens) (UniProt Q8NGZ6)
T17 sequence (whole entry): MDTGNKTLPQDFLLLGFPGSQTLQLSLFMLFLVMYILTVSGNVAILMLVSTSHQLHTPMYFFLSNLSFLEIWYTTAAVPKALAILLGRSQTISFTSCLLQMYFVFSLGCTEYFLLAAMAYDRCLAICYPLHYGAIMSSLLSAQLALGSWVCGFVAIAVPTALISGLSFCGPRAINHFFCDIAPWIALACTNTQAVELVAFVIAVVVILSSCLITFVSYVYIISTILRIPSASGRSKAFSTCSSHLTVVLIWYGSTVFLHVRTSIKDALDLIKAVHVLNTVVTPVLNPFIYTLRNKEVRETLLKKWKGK
Method in brief: as §1

OR6J1 (Homo sapiens) [1] = biological target: T18, OR6J1 (Homo sapiens) (UniProt Q8NGC5)
T18 sequence (whole entry): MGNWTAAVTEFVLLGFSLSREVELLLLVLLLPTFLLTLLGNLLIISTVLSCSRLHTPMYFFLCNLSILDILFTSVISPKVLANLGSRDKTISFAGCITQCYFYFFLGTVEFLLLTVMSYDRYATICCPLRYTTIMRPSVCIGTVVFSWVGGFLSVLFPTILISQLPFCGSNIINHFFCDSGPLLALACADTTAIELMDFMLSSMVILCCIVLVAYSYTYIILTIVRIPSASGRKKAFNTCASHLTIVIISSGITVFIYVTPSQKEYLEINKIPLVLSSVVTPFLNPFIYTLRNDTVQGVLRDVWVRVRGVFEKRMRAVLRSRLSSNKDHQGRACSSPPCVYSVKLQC
Method in brief: as §1

OR6K2 (Homo sapiens) = biological target: T19, OR6K2 (Homo sapiens) (UniProt Q8NGY2)
T19 sequence (whole entry): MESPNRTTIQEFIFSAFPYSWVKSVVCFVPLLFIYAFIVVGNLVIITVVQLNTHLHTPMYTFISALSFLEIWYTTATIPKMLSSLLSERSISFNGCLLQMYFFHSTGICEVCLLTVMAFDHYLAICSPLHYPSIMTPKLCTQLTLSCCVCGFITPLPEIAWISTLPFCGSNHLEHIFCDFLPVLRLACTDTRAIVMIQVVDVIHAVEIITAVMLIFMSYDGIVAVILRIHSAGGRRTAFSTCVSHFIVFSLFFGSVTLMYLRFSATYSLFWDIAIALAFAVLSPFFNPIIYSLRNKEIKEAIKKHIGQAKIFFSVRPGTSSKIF
Method in brief: as §1

OR6J1 (Homo sapiens) [2] = biological target: T20, OR6J1 (Homo sapiens) (UniProt Q8NGC5); remark: listed apart in the source
T20 sequence (whole entry): T18 sequence (whole entry) with S250P
Method in brief: as §1

Measured: odorant receptor agonist call;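 note: active if original authors judged signal statistically different from baseline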

CCC1OC(=O)C(O)=C1C (stereo unspecified)
not listed: OR6J1 (Homo sapiens) [2]
inactive: all other assays above

CCCCCC(=O)C(C)C(C)=O (stereo unspecified)
not listed: OR6B3 T48I R131C | OR6C1 C130Y H165D V246I | OR6C4 | OR6C6 M6I | OR6J1 (Homo sapiens) [1]
inactive: all other assays above

CCC1OC(C)=C(O)C1=O (stereo unspecified)
not listed: OR6J1 (Homo sapiens) [2]
inactive: all other assays above

CCCCCCC=CCCC=O
not listed: OR6J1 (Homo sapiens) [1]
inactive: all other assays above

CC1CCCCCCCCCCCCC(=O)C1 (stereo unspecified)
not listed: OR6B3 T48I R131C | OR6C1 C130Y H165D V246I | OR6C4 | OR6C6 M6I | OR6J1 (Homo sapiens) [1]
inactive: all other assays above

CCCCCC(S)C(C)CO (stereo unspecified)
not listed: OR6B3 T48I R131C | OR6C1 C130Y H165D V246I | OR6C4 | OR6C6 M6I | OR6J1 (Homo sapiens) [1]
inactive: all other assays above

CCCCC(S)C(C)CO (stereo unspecified)
not listed: OR6B3 T48I R131C | OR6C1 C130Y H165D V246I | OR6C4 | OR6C6 M6I | OR6J1 (Homo sapiens) [1]
inactive: all other assays above

CC1=NC(C)C(C)S1 (stereo unspecified)
not listed: OR6J1 (Homo sapiens) [2]
inactive: all other assays above
